Results gathered from unrelated publications.
Protocols differ between the studies behind these lines.
Organism: Pseudomonas aeruginosa
Observed: microbial growth

Brc1ccc(NCc2ccc(Oc3ccccn3)cc2)cc1 has an MIC of greater than 25 µg/mL.
The MIC of C[C@H]1COc2c(N3CCN(C)CC3)c(F)cc3c(=O)c(C(=O)O)cn1c23 is reported as 1 µg/mL (agar dilution; ATCC27).
The MIC of O=[N+]([O-])c1ccc(-c2nc3ccccc3n2Cc2ccccc2)cc1 is reported as 128 µg/mL (broth dilution; ATCC27853).
CC1=NN(CNc2ccccc2)C(=O)C1=NNn1c(-c2ccccc2)nc2ccccc2c1=O gave an MIC of 111 µM (broth dilution; 24 h).
C/C(O)=C1\C(=O)C(CC(C)C)N(C(=O)C=Cc2ccccc2)C1=O (stereo not shown) gave an MIC of greater than 200 µg/mL (PA01).
With CCCCCCC#Cc1cncc(-c2nnc(SCc3ccc(Cl)cc3)n2C)c1 the MIC was no less than 20 µg/mL.
With CN(C)[C@@H]1C(O)=C(C(N)=O)C(=O)[C@@]2(O)C(O)=C3C(=O)c4c(O)cnc(-c5ccccc5)c4C[C@H]3C[C@@H]12.Cl.Cl the MIC was greater than 32 µg/mL (broth dilution; ATCC27853).
The MIC of CCCCCCC/C=C/C(=O)N1C(=O)/C(=C(/C)O)C(=O)C1CCCCN (stereo not shown) is reported as greater than 200 µg/mL (PA01).
With Cn1cc(NC(=O)C(CC(N)=O)NC(=O)c2ccc(NC(=O)c3ccc(C#N)cc3)cc2)cc1-c1nc2ccc(C(=O)Nc3ccc(C(=O)O)cc3)c(O)c2[nH]1 (stereo not shown) the MIC was greater than 64 µg/mL (PA14).
The MIC of O=c1cc(-c2ccccc2)oc2cc(O)c(O)c(O)c12 is reported as 256 µg/mL (broth dilution; PAO1).
For CC1NC(=O)C(C(=O)NC(C(=O)NC2C(=O)N3C2SC(C)(C)C3C(=O)O)c2ccccc2)=C1O (stereo not shown), the MIC was 50 µg/mL.
With O=[N+]([O-])c1ccc(O)c2ncccc12 the MIC was 16 µg/mL (broth dilution; ATCC27853).
The MIC of Cc1cc(=O)[nH]n1C(=O)c1ccc(-n2c(C)ccc2C)cc1 is reported as 250 µg/mL (broth dilution; ATCC10145; 18 h).
The MIC of C/C(=C\c1ccc(C#N)cc1)C(=O)Nc1ccc(C(=O)N[C@@H](CC(N)=O)C(=O)Nc2ccc(C(=O)Nc3ccc(C(=O)Nc4ccc(C(=O)O)cc4)c(O)c3OCC(C)C)cc2)cc1 is reported as greater than 64 µg/mL (PA14).
For [H]/N=C(/N)N[C@H]1[C@H](O)[C@@H](O)[C@H](O[C@@H]2O[C@@H](C)[C@](O)(C=O)[C@H]2O[C@@H]2O[C@@H](CO)[C@H](O)[C@@H](O)[C@@H]2NC)[C@@H](N/C(N)=N\[H])[C@@H]1O, the MIC was 64 µg/mL (broth dilution; PAO1).
With CC(C)Oc1c(NC(=O)c2ccc(NC(=O)[C@H](CC(N)=O)NC(=O)c3ccc(NC(=O)Cc4ccc(C#N)cc4)cc3)cc2)ccc(C(=O)Nc2ccc(C(=O)O)cc2)c1O the MIC was greater than 64 µg/mL (PA14).
With Cc1nc(Cl)c2c(c1O)C(=O)C1=C(O)[C@]3(O)C(=O)C(C(N)=O)=C(O)[C@@H](N(C)C)[C@@H]3C[C@@H]1C2.Cl the MIC was greater than 32 µg/mL (broth dilution; ATCC27853).
For CC(C)Oc1c(NC(=O)c2ccc(NC(=O)[C@H](CC(N)=O)NC(=O)c3ccc(NC(=O)c4ccc(C#N)cc4)cc3)cc2)ccc(C(=O)Nc2ccc(C(=O)O)cc2)c1O, the MIC was 2 µg/mL (PA14).
Cc1ccc(C)n1-c1ccc(-c2nnc(-c3ccc(Br)cc3)[nH]2)cc1 has an MIC of 125 µg/mL (broth dilution; ATCC10145; 18 h).
The MIC of C/C(O)=C1\C(=O)C(CC(C)C)N(C(=O)CCCCCc2ccccc2)C1=O (stereo not shown) is reported as greater than 200 µg/mL (PA01).
With CC(C)OCCNc1nc(Cl)c2c(c1O)C(=O)C1=C(O)[C@]3(O)C(=O)C(C(N)=O)=C(O)[C@@H](N(C)C)[C@@H]3C[C@@H]1C2.Cl.Cl.Cl the MIC was greater than 32 µg/mL (broth dilution; ATCC27853).
O=C(O)c1cn(C2CC2)c2cc(N3CCNCC3)c(F)cc2c1=O gave an MIC of 9.43 µM (broth dilution; 24 h).
For COc1c(C)c(OC(C)=O)c(C)c(O)c1C(=O)/C=C/c1ccccc1, the MIC was 5000 µg/mL (broth dilution; ATCC27853).
The MIC of O=C1NN=C(N=Cc2ccccc2)C1=NNn1c(-c2ccccc2)nc2ccccc2c1=O is reported as 114 µM (broth dilution; 24 h).
The MIC of Cc1ccc(C)n1-c1ccc(-c2n[nH]c(=S)[nH]2)cc1 is reported as 8 µg/mL (broth dilution; ATCC10145; 18 h).
For CCCCCCC#Cc1cncc(-c2nnc(SCc3ccc([N+](=O)[O-])cc3)n2C)c1, the MIC was no less than 20 µg/mL.
The MIC of Clc1cccc(NCc2ccc(Oc3ccccn3)cc2)c1 is reported as greater than 50 µg/mL.
The MIC of COC1CN(Cc2ccc3cc4c(c(O)c3c2)C(=O)C2=C(O)[C@]3(O)C(=O)C(C(N)=O)=C(O)[C@@H](N(C)C)[C@@H]3C[C@@H]2C4)C1 is reported as 32 µg/mL (broth dilution; ATCC27853).
With CC1(C)S[C@@H]2[C@H](NC(=O)C(C(=O)O)c3ccccc3)C(=O)N2[C@H]1C(=O)O (stereo partly shown) the MIC was greater than 200 µM (broth dilution).
With Clc1ccc(-c2nc3ccccc3n2Cc2ccccc2)cc1Cl the MIC was 256 µg/mL (broth dilution; ATCC27853).
The MIC of CC(C)Oc1c(N)ccc(C(=O)Nc2ccc(C(=O)N[C@@H](CC(N)=O)C(=O)Nc3ccc(C(=O)Nc4ccc(C(=O)Nc5ccc(C(=O)O)cc5)c(O)c4OC(C)C)cc3)cc2)c1O is reported as 32 µg/mL (PA14).
C[C@@H](O)[C@H]1C(=O)N2C(C(=O)O)=C(S[C@@H]3CN[C@H](C(=O)N(C)C)C3)[C@H](C)[C@H]12 gave an MIC of 0.25 µg/mL (broth dilution; 24 h).
With O=C(Nc1ccc(F)c(Cl)c1)c1cc(Cl)ccc1O the MIC was greater than 64 µg/mL (broth dilution; ATCC27853).
The MIC of CC(C)(C)Oc1ccc(CC2NC(=O)C(C(=O)NC(C(=O)NC3C(=O)N4C3SC(C)(C)C4C(=O)O)c3ccccc3)=C2O)cc1 (stereo not shown) is reported as 12.5 µg/mL.
For CN(C)[C@@H]1C(O)=C(C(N)=O)C(=O)[C@@]2(O)C(O)=C3C(=O)c4c(O)c(N)nc(F)c4C[C@H]3C[C@@H]12.Cl.Cl, the MIC was 4 µg/mL (broth dilution; ATCC27853).
With CCCCCCC/C=C/C(=O)N1C(=O)/C(=C(\O)CCCC)C(=O)C1CC(C)C (stereo not shown) the MIC was greater than 200 µg/mL (PA01).
The MIC of CN(C)[C@@H]1C(O)=C(C(N)=O)C(=O)[C@@]2(O)C(O)=C3C(=O)c4c(cc5ccccc5c4O)C[C@H]3C[C@@H]12 is reported as 32 µg/mL (broth dilution; ATCC27853).
CC(C)Oc1c(NC(=O)c2ccc(NC(=O)[C@H](CC(N)=O)NC(=O)c3ccc(NC(=O)c4ccc(F)cc4)cc3)cc2)ccc(C(=O)Nc2ccc(C(=O)O)cc2)c1O has an MIC of greater than 64 µg/mL (PA14).
The MIC of CN(C)c1cc(NC(=O)CNC(C)(C)C)c(O)c2c1C[C@H]1C[C@H]3[C@H](N(C)C)C(O)=C(C(N)=O)C(=O)[C@@]3(O)C(O)=C1C2=O is reported as 8 µg/mL (broth dilution; ATCC27853).
The MIC of CCCC(=O)Oc1c(C)c(O)c(C(=O)/C=C/c2ccccc2)c(OC)c1C is reported as 5000 µg/mL (broth dilution; ATCC27853).
With O=C(CCc1ccc(O)c(O)c1)NCCCCCCCC[P+](c1ccccc1)(c1ccccc1)c1ccccc1.[Br-] the MIC was greater than 32 µg/mL (broth dilution; ATCC27853; 18 h).
COc1c(C(=O)Nc2ccc(C(=O)O)cc2)ccc2nc(-c3cc(NC(=O)C(CC(N)=O)NC(=O)c4ccc(NC(=O)c5ccc(C#N)cc5)cc4)cn3C)[nH]c12 (stereo not shown) has an MIC of greater than 64 µg/mL (PA14).
CC(C)C1NC(=O)C(C(=O)NC(C(=O)NC2C(=O)N3C2SC(C)(C)C3C(=O)O)c2ccccc2)=C1O (stereo not shown) has an MIC of 50 µg/mL.
With O=C(CCCCCCCC[P+](c1ccccc1)(c1ccccc1)c1ccccc1)Nc1cc(O)c(O)c(O)c1.[Br-] the MIC was greater than 32 µg/mL (broth dilution; ATCC27853; 18 h).
CCCNc1nc(Cl)c2c(c1O)C(=O)C1=C(O)[C@]3(O)C(=O)C(C(N)=O)=C(O)[C@@H](N(C)C)[C@@H]3C[C@@H]1C2.Cl.Cl.Cl has an MIC of 32 µg/mL (broth dilution; ATCC27853).
With CCCCCCCC(=O)Oc1c(C)c(O)c(C(=O)/C=C/c2ccccc2)c(OC)c1C the MIC was 5000 µg/mL (broth dilution; ATCC27853).
For CC(C)Oc1c(NC(=O)c2ccc(NC(=O)[C@H](CC(N)=O)NC(=O)c3ccc(NC(=O)c4ccc(C#N)cc4)cc3)cc2)ccc(C(=O)Nc2cccc(C(=O)O)c2)c1O, the MIC was greater than 64 µg/mL (PA14).
CN(Cc1ccc2cc3c(c(O)c2c1)C(=O)C1=C(O)[C@]2(O)C(=O)C(C(N)=O)=C(O)[C@@H](N(C)C)[C@@H]2C[C@@H]1C3)c1ccccc1 gave an MIC of 32 µg/mL (broth dilution; ATCC27853).
Cc1cccc2nc(-c3ccc([N+](=O)[O-])o3)[nH]c12 has an MIC of greater than 64 µg/mL (broth dilution; ATCC27853).
